Screening data as filed in PubChem BioAssay.
Sampled rows, rich in hits. Any-hit rate of the full collection: about 9.6%.
PMI act satM6P – PMI (human) activation, high substrate; coupled PMI enzyme assay, resazurin fluorescence, 20 min; active compounds read high; 1 = untreated enzyme, 0 = substrate-free blank; activation factor at 20 µM; 0.34% of 190,000 active;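 active = activation factor of 2 or more at 20 µM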
Target sequence (P34949 whole entry, looked up): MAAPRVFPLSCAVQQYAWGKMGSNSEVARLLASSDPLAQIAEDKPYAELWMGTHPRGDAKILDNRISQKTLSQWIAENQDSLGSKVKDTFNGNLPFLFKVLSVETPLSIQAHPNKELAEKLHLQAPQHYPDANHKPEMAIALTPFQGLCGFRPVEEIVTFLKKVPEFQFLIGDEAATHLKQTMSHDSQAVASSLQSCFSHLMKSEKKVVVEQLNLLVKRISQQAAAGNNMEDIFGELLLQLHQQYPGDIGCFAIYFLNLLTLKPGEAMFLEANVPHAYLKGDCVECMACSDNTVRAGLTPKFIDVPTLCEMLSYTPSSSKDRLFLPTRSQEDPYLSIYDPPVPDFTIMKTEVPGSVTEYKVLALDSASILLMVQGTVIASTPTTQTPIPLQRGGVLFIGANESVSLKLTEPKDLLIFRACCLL
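Test system: human phosphomannose isomerase with PGI, G6PDH, diaphorase coupling enzymes; amount: 15 ng/mL PMI; incubation: enzyme reaction with compound 20 min at room temperature; technique: resorufin fluorescence (Ex 544/Em 590 nm) from resazurin via diaphorase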
PTEN del growth – PTEN-deleted cell growth suppression. HCT116 PTEN-null viability, CellTiter-Glo, 60 h; active compounds read low. viability, % at 10 µM. 1.2% of 140,000 active;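 active = viability at or below a set limit, 4 SD under the median of all tested compounds, cut at about 3.7% in these data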;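 note: PTEN knockout HCT116 line with beta catenin targeted HCT116 as companion control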
bCat KO growth – beta-catenin-lacking colon tumor cell growth suppression. HCT116 beta-catenin knockout viability, CellTiter-Glo, 60 h; active compounds read low. AID 818. viability, % at 10 µM. 1.5% of 140,000 active;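 active = viability at or under a set limit, the compound median less 4 SD, cut at about 6% in these data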
Lmaj promast – reduces viability of Leishmania major promastigotes; inhibition, % at 10 µM; 9% of 200,000 active; resazurin fluorescence viability; in the data active = inhibition above about 50%;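 note: promastigotes grown with compound for 44 hours at 28 °C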
PMI act – activators of human phosphomannose isomerase | purified human PMI, coupled resazurin fluorescence, 20 min; active compounds read high; 1 = vehicle control, 0 substrate-free wells | activation factor at 20 µM | 0.005% of 190,000 active | AID 1214;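 active = activation factor of 2 or more at 20 µM, relative to plate controls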
Large screens that a line does not name were inactive.

O=C(CNC(=O)c1ccc(F)cc1)N/N=C/c1cn[nH]c1-c1ccccc1	none
Cn1c(N)c(C(=O)COC(=O)CSc2ccc(Cl)cc2)c(=O)n(C)c1=O	none
COc1ccc(N(CC(=O)NCCC2=CCCCC2)S(=O)(=O)c2ccccc2)c(OC)c1	none (no result: PTEN del growth, bCat KO growth)
COc1ccccc1C1(O)CC2CCC(C1)N2S(=O)(=O)c1ccc(C(C)=O)cc1 (stereo not drawn)	none
CN(c1cccc(NC(=O)CN(c2cccc(Cl)c2)S(=O)(=O)c2ccc(Cl)cc2)c1)S(C)(=O)=O	Lmaj promast 72
COc1cc(NC(=O)C2=C(N3CCOCC3)/C(=C/c3ccc(Cl)cc3)CC2)cc(OC)c1OC	none
CC1=C(C(=O)OC2CCCCC2)C(c2ccco2)C2=C(CC(C)(C)CC2=O)N1 (stereo not drawn)	Lmaj promast 59
CCCn1c(N2CCN(CC(=O)Nc3ccc4c(c3)OCCO4)CC2)nc2ccccc21	Lmaj promast 79
CCOc1cc(/C=N/NC(=O)c2cccc([N+](=O)[O-])c2)ccc1OS(=O)(=O)c1ccccc1	Lmaj promast 78.3
Cc1c(CCO)sc[n+]1CC(=O)OCCC12CC3CC(CC(C3)C1)C2	none
CN1C(=O)CC(N2CCN(c3ccccc3)CC2)C1=O (stereo not drawn)	none (no result: PMI act satM6P, PTEN del growth, bCat KO growth, PMI act)
COc1cccc(C(=O)/C=C/c2ccc(N3CCCCC3)c([N+](=O)[O-])c2)c1	PTEN del growth 2.9, bCat KO growth 3.1
Cc1cc(NC(=O)c2cccc(S(=O)(=O)N3CCCCCC3)c2)n(-c2ccccn2)n1	none
COc1ccc(-n2cnnc2SCc2csc(-c3ccccc3)n2)cc1	none
Cc1ccnc(NC(=O)CCC(=O)N(CC(=O)NC(C)(C)C)c2ccc(F)c(Cl)c2)c1	none (no result: PTEN del growth, bCat KO growth)
O=C(CCS(=O)(=O)c1ccc(Br)cc1)N1CCN(c2ccccc2F)CC1	none
Cc1cc2ccccn2c1C(=O)c1ccc(NN)c([N+](=O)[O-])c1	none (no result: PTEN del growth, bCat KO growth)
CC(=O)n1cc(C(C[N+](=O)[O-])SCCN)c2ccccc21 (stereo not drawn)	none
c1cnc2ccc(C(c3nnnn3C3CCCC3)N3CCN(c4nc5ccccc5s4)CC3)cc2c1 (stereo not drawn)	Lmaj promast 89.0
COc1ccc(NC(=S)NCCN2CCOCC2)c(OC)c1	none (no result: PMI act satM6P, PTEN del growth, bCat KO growth, PMI act)
O=C(CCN1CCN(Cc2ccccc2)CC1)Nc1ccc(OCc2ccccc2)cc1	none
CC1CCCN(C(=O)C2CCN(CC3CC=CCC3)CC2)C1 (stereo not drawn)	Lmaj promast 94
CC(CCc1ccccc1)NC(=O)CNC(=S)N(Cc1cccs1)C1CCCC1 (stereo not drawn)	Lmaj promast 51 (no result: PTEN del growth, bCat KO growth)
CCn1c(SCc2nc3ccccc3s2)nnc1-c1ccccc1	Lmaj promast 65
COc1ccc(C2SCC(=O)N2CCCN(C)C)cc1 (stereo not drawn)	none
Cc1ccc2cc(C3C(C#N)=C(N)Oc4c3ccc3cccnc43)c(=O)[nH]c2c1 (stereo not drawn)	Lmaj promast 91
CC(=O)Nc1ncc(Cc2ccc(Cl)cc2Cl)s1	none (no result: PTEN del growth, bCat KO growth)
CC1CCC/C(=N\Nc2ccc(Cl)c(C(=O)O)c2)C1 (stereo not drawn)	PMI act satM6P 2.1
c1cnc(-c2noc(CN3CCN(C4CCCC4)CC3)n2)cn1	none (no result: PTEN del growth, bCat KO growth)
COc1ccc(OC)c(NC(=S)NCCCN2CCOCC2)c1	Lmaj promast 61.6
Cc1ccc2c(c1)c(N=NC(N)=O)c(O)n2C	none (no result: PTEN del growth, bCat KO growth)
Nc1cnn(Cc2ccccc2F)c1	Lmaj promast 100 (no result: PTEN del growth, bCat KO growth)
Cc1cc(C(=O)COC(=O)c2ccc(N)c([N+](=O)[O-])c2)c(C)n1-c1ccc2c(c1)OCO2	Lmaj promast 71.2
Fc1ccccc1COc1cccc(/C=N/n2cnnc2)c1	none
O=C(CCN1CCN(c2ccccc2F)CC1)c1ccc(Br)cc1	Lmaj promast 83
CCCCN1CN(S(=O)(=O)c2cccs2)c2nc3ccccc3nc21	PMI act satM6P 2.2
O=C(CCNc1ccccc1)c1cccc([N+](=O)[O-])c1	Lmaj promast 96
N/C(=N\OC(=O)Cc1ccccc1)c1ccccc1Cl	none (no result: PTEN del growth, bCat KO growth)
CCOC(=O)c1c(/N=C/N(C)C)sc(/C=N/Nc2ccccc2)c1-c1ccc(Cl)cc1	PMI act satM6P 2.1, Lmaj promast 94
c1ccc(COc2ccc(OCCCCN3CCCCC3)cc2)cc1	Lmaj promast 100.4
CCOC(=O)c1c(CSc2ccccc2)n(C)c2cc(Br)c(OCC(O)CNC(CO)(CO)CO)cc12 (stereo not drawn)	PTEN del growth 2.1, bCat KO growth 1.5
COc1ccccc1Nc1nc(-c2sc(NC(=O)c3ccccc3)nc2C)cs1	Lmaj promast 81
CCOC(=O)CCNC(=O)N1CCCC(CCC(=O)N(C)CCc2ccccn2)C1 (stereo not drawn)	none (no result: PTEN del growth, bCat KO growth)
Cc1ccccc1C(=O)O/N=C/c1c(N2CCOCC2)n(C)c2ccccc12	Lmaj promast 99.6
CC(C)Oc1cccc(C(=O)NC(=S)N2CCN(c3ccc(C(F)(F)F)cc3[N+](=O)[O-])CC2)c1	none
O=C(Nc1ccncc1)c1cn(-c2ccccc2)nc1-c1cccs1	Lmaj promast 95
CN(CCCNC(=O)c1cc2c(Cl)nc3ccccc3c2s1)Cc1ccccc1	Lmaj promast 93.3 (no result: PTEN del growth, bCat KO growth)
O=C(Nc1ccc2c(c1)nc1n2CCN(Cc2ccccc2)C1)NC1CCCCC1	none
COc1cccc(-c2nc(N3CCN(c4ccccc4)CC3)c3ccccc3n2)c1O	none
COCCN1CN(S(=O)(=O)c2ccc(Cl)cc2)c2nc3ccccc3nc21	Lmaj promast 77.1
COc1ccc(S(=O)(=O)Cc2ccc(C(=O)N3CCN(C4CCCCC4)CC3)o2)cc1	Lmaj promast 99
O=C(/C=C/c1ccco1)Nc1cccc(NC(=O)/C=C/c2ccco2)n1	Lmaj promast 64.1
O=C(N/N=C/c1cc([N+](=O)[O-])ccc1O)C1CCCCC1	Lmaj promast 97.2
O=S1(=O)c2ccccc2N=NN1Cc1ccc(Cl)c(Cl)c1	none
O=[N+]([O-])c1cccc(-c2cc3cccc[n+]3cc2-c2cccc([N+](=O)[O-])c2)c1	none
COCCCN(C(=S)Nc1cc(C)cc(C)c1)C(C)c1ccncc1 (stereo not drawn)	Lmaj promast 82.4
C/C(=N\Nc1nc(-c2ccc(C)cc2C)cs1)c1cc2ccccc2oc1=O	none
Nn1cnc2c(c1=O)C1(CCCCC1)Cc1ccccc1-2	none
CC(=O)NCCNC(=O)CNC(=O)c1ccc(Cl)cc1	none
CCOC(=O)c1oc2ccc(S(=O)(=O)n3nc(-c4cc(OC)c(OC)c(OC)c4)cc3N)cc2c1C	Lmaj promast 64.1 (no result: PTEN del growth, bCat KO growth)
CCN1C(=O)C2(C(C#N)=C(N)Oc3c2c(C)nn3-c2ccccc2)c2ccccc21 (stereo not drawn)	Lmaj promast 85.5
Cn1c(-c2cccc(OCc3ccccc3)c2)nc2c1c(=O)[nH]c(=O)n2Cc1ccccc1	none
CC1(C)COCN1S(=O)(=O)c1ccc(C(=O)Nc2nnc(-c3ccc(Cl)s3)o2)cc1	Lmaj promast 99
CCCn1c(N)cc(=O)n(C)c1=O	none (no result: PTEN del growth, bCat KO growth)
O=[N+]([O-])c1ccc(Sc2nc3ccccc3o2)c([N+](=O)[O-])c1	PTEN del growth 1.4, bCat KO growth 1.9
CCOC(=O)Nc1oc2ccccc2c(=O)c1CN1CCOCC1	none
